# Experimental data taken from ChEMBL document CHEMBL3822397, “Synthesis and bioevaluation of novel benzodipyranone derivatives as P-glycoprotein inhibitors for multidrug resistance reversal agents” (Eur J Med Chem, 2016).
# Calls of active or inactive are those of the source. The rule behind the calls is not given here.
# Experiments:
# [1] = molecular target: T1, ATP-dependent translocase ABCB1 (Homo sapiens, UniProt P08183); assay: Inhibition of full length human ABCB1 expressed in Flp-In-293 cells at 2.5 uM incubated for 30 mins by calcein-AM uptake assay relative to control; assay type: cell-based; conditions: 0.5 h
# [2] = molecular target: T1, ATP-dependent translocase ABCB1; assay: Inhibition of full length human ABCB1 expressed in Flp-In-293 cells at 5 uM incubated for 30 mins by calcein-AM uptake assay relative to control; assay type: cell-based; conditions: 0.5 h
# HEK293 [3] = assay: Potentiation of doxorubicin-induced cytotoxicity in Flp-In-293 cells assessed as reduction in doxorubicin IC50 at 10 uM after 72 hrs by SRB assay relative to control; assay type: functional, Homo sapiens
# HEK293 [4] = assay: Potentiation of paclitaxel-induced cytotoxicity in Flp-In-293 cells assessed as reduction in paclitaxel IC50 at 8 uM after 72 hrs by SRB assay relative to control; assay type: functional, Homo sapiens
# HEK293 [5] = assay: Potentiation of doxorubicin-induced cytotoxicity in Flp-In-293 cells assessed as reduction in doxorubicin IC50 at 8 uM after 72 hrs by SRB assay relative to control; assay type: functional, Homo sapiens
# [6] = molecular target: T1, ATP-dependent translocase ABCB1; assay: Inhibition of full length human ABCB1 expressed in Flp-In-293 cells assessed as potentiation of paclitaxel-induced cytotoxicity at 10 uM after 72 hrs by SRB assay relative to control; assay type: cell-based
# HEK293 [7] = assay: Potentiation of paclitaxel-induced cytotoxicity in Flp-In-293 cells assessed as reduction in paclitaxel IC50 at 10 uM after 72 hrs by SRB assay relative to control; assay type: functional, Homo sapiens
# HEK293 [8] = assay: Potentiation of vincristine-induced cytotoxicity in Flp-In-293 cells assessed as reduction in vincristine IC50 at 10 uM after 72 hrs by SRB assay relative to control; assay type: functional, Homo sapiens
# HEK293 [9] = assay: Downregulation of ABCB1 mRNA expression in Flp-In-293 cells transfected with full length human ABCB1 at 5 uM after 72 hrs by RT-PCR analysis; assay type: functional, cell-based
# Outline: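 ABCB1 mRNA measured after treating ABCB1/Flp-In-293 cells with test compounds for 72 hr. Data given as mean ± SE of three experiments, each in triplicate.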
# [10] = molecular target: T1, ATP-dependent translocase ABCB1; assay: Inhibition of full length human ABCB1 expressed in Flp-In-293 cells assessed as potentiation of vincristine-induced cytotoxicity at 8 uM after 72 hrs by SRB assay relative to control; assay type: cell-based
# HEK293 [11] = assay: Potentiation of vincristine-induced cytotoxicity in Flp-In-293 cells assessed as reduction in vincristine IC50 at 8 uM after 72 hrs by SRB assay relative to control; assay type: functional, Homo sapiens
# [12] = molecular target: T1, ATP-dependent translocase ABCB1; assay: Inhibition of full length human ABCB1 expressed in Flp-In-293 cells assessed as potentiation of doxorubicin-induced cytotoxicity at 10 uM after 72 hrs by SRB assay relative to control; assay type: cell-based
# [13] = molecular target: T1, ATP-dependent translocase ABCB1; assay: Inhibition of full length human ABCB1 expressed in Flp-In-293 cells assessed as potentiation of vincristine-induced cytotoxicity at 10 uM after 72 hrs by SRB assay relative to control; assay type: cell-based
# [14] = molecular target: T1, ATP-dependent translocase ABCB1; assay: Inhibition of full length human ABCB1 expressed in Flp-In-293 cells assessed as potentiation of paclitaxel-induced cytotoxicity at 8 uM after 72 hrs by SRB assay relative to control; assay type: cell-based
# [15] = molecular target: T1, ATP-dependent translocase ABCB1; assay: Inhibition of full length human ABCB1 expressed in Flp-In-293 cells assessed as potentiation of doxorubicin-induced cytotoxicity at 8 uM after 72 hrs by SRB assay relative to control; assay type: cell-based
# T1 sequence (P08183 whole entry): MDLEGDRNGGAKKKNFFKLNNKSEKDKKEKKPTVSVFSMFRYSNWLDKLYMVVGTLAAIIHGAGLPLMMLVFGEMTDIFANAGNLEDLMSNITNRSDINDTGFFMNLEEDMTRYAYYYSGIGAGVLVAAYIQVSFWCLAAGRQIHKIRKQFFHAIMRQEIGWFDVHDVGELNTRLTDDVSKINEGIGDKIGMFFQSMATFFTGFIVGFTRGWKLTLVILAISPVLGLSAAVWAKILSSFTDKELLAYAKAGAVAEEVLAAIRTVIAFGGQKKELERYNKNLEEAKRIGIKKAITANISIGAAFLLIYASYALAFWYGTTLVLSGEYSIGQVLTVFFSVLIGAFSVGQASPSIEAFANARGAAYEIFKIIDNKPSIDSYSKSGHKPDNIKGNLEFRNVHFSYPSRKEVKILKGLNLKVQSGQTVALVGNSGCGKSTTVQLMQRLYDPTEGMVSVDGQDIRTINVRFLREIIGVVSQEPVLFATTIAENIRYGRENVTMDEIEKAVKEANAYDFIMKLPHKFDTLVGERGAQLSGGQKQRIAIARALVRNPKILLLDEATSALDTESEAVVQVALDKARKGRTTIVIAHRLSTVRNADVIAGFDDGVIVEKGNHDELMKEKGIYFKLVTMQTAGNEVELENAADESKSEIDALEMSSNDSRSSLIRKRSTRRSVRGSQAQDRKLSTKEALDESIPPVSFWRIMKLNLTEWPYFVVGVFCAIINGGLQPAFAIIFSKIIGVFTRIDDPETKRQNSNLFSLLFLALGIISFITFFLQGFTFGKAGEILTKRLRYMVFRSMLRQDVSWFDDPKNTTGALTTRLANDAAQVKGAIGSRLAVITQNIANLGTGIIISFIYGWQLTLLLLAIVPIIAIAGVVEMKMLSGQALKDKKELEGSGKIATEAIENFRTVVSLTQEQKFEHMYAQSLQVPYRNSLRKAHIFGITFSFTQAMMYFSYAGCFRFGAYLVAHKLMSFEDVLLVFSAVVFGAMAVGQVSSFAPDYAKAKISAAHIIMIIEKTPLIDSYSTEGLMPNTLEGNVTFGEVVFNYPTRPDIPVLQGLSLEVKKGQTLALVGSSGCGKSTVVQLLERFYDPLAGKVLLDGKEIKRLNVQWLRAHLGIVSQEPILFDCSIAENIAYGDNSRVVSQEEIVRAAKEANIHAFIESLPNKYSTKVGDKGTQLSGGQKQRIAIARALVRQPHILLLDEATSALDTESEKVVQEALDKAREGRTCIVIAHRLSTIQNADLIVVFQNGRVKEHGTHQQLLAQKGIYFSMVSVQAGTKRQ
Structure (SMILES),fold change (FC) [1],fold change (FC) [2],also measured
Cc1ccccc1-c1coc2c(c(O)cc3occ(-c4ccccc4C)c(=O)c32)c1=O,1.15,1.53,
O=c1c(-c2ccc([N+](=O)[O-])cc2)coc2c1c(O)cc1occ(-c3ccc([N+](=O)[O-])cc3)c(=O)c12,0.88,0.75,
O=c1c(-c2ccccc2C(F)(F)F)coc2c1c(O)cc1occ(-c3ccccc3C(F)(F)F)c(=O)c12,0.76,0.81,
O=c1c(-c2ccccc2C(F)(F)F)coc2cc3occ(-c4ccccc4C(F)(F)F)c(=O)c3c(O)c12,1.32,1.36,
Cc1ccc(-c2coc3c(c(O)cc4occ(-c5ccc(C)cc5)c(=O)c43)c2=O)cc1,1.58,2.04,
O=c1c(C2CC2)coc2cc3occ(C4CC4)c(=O)c3c(O)c12,0.86,0.86,
O=c1c(-c2ccccc2[N+](=O)[O-])coc2c1c(O)cc1occ(-c3ccccc3[N+](=O)[O-])c(=O)c12,0.98,1.03,
COc1ccccc1-c1coc2cc3occ(-c4ccccc4OC)c(=O)c3c(O)c2c1=O,0.76,0.82,
O=c1c(-c2ccc(F)cc2)coc2c1c(O)cc1occ(-c3ccc(F)cc3)c(=O)c12,0.92,0.84,
COc1ccc(-c2coc3c(c(O)cc4occ(-c5ccc(OC)c(OC)c5)c(=O)c43)c2=O)cc1OC,1.45,1.64,fold change (FC) (HEK293 [3]): 1.3; fold change (FC) (HEK293 [4]): 1; fold change (FC) (HEK293 [5]): 1.2; fold change (FC) [6]: 9.5; fold change (FC) (HEK293 [7]): 1.3; fold change (FC) (HEK293 [8]): 8.2; Activity (HEK293 [9]): Active; fold change (FC) [10]: 4.1; fold change (FC) (HEK293 [11]): 7.8; fold change (FC) [12]: 1.5; fold change (FC) [13]: 9.7; fold change (FC) [14]: 8.8; fold change (FC) [15]: 1.5
O=c1c(-c2ccc(OC(F)(F)F)cc2)coc2c1c(O)cc1occ(-c3ccc(OC(F)(F)F)cc3)c(=O)c12,0.97,1.04,
O=c1c(C2CC2)coc2c1c(O)cc1occ(C3CC3)c(=O)c12,0.8,0.63,
COc1ccccc1-c1coc2c(c(O)cc3occ(-c4ccccc4OC)c(=O)c32)c1=O,1.4,1.56,
O=c1c(-c2c(F)cccc2Cl)coc2c1c(O)cc1occ(-c3c(F)cccc3Cl)c(=O)c12,0.66,0.64,
O=c1c(-c2ccccc2)coc2c1c(O)cc1occ(-c3ccccc3)c(=O)c12,1.04,1.29,
O=c1c(-c2ccccc2Cl)coc2c1c(O)cc1occ(-c3ccccc3Cl)c(=O)c12,0.98,1.09,
O=c1c(-c2ccc3c(c2)OCO3)coc2c1c(O)cc1occ(-c3ccc4c(c3)OCO4)c(=O)c12,0.72,0.7,
COc1cc(-c2coc3c(c(O)cc4occ(-c5cc(OC)c(OC)c(OC)c5)c(=O)c43)c2=O)cc(OC)c1OC,0.76,0.75,
O=c1c(-c2ccc(C(F)(F)F)cc2)coc2c1c(O)cc1occ(-c3ccc(C(F)(F)F)cc3)c(=O)c12,0.87,0.9,
COc1cc(-c2coc3cc4occ(-c5cc(OC)c(OC)c(OC)c5)c(=O)c4c(O)c3c2=O)cc(OC)c1OC,0.8,0.72,
O=c1c(-c2cccc3ccccc23)coc2cc3occ(-c4cccc5ccccc45)c(=O)c3c(O)c12,0.72,0.64,
O=c1c(-c2cccc3ccccc23)coc2c1c(O)cc1occ(-c3cccc4ccccc34)c(=O)c12,0.87,0.85,
COc1ccc(CCN(C)CCCC(C#N)(c2ccc(OC)c(OC)c2)C(C)C)cc1OC (centres undefined) [VERAPAMIL],,2.39,
O=c1c(-c2cccs2)coc2c1c(O)cc1occ(-c3cccs3)c(=O)c12,0.88,0.83,
O=c1c(-c2ccccc2[N+](=O)[O-])coc2cc3occ(-c4ccccc4[N+](=O)[O-])c(=O)c3c(O)c12,0.85,0.83,
O=c1c(-c2ccccc2F)coc2c1c(O)cc1occ(-c3ccccc3F)c(=O)c12,0.76,0.67,
O=c1c(-c2cccs2)coc2cc3occ(-c4cccs4)c(=O)c3c(O)c12,0.61,0.67,
O=c1c(-c2ccc(OC(F)(F)F)cc2)coc2cc3occ(-c4ccc(OC(F)(F)F)cc4)c(=O)c3c(O)c12,0.62,0.63,

# Further lines, with some results ahead:
fold change (FC) [1],fold change (FC) [2],Structure (SMILES),also measured
1.19,1.28,COc1cccc(-c2coc3c(c(O)cc4occ(-c5cccc(OC)c5)c(=O)c43)c2=O)c1,
1.27,1.18,O=c1c(-c2cccc(C(F)(F)F)c2)coc2cc3occ(-c4cccc(C(F)(F)F)c4)c(=O)c3c(O)c12,
0.81,0.86,COc1ccc(-c2coc3cc4occ(-c5ccc(OC)c(OC)c5)c(=O)c4c(O)c3c2=O)cc1OC,
0.83,0.82,O=c1c(-c2cccc(Cl)c2)coc2c1c(O)cc1occ(-c3cccc(Cl)c3)c(=O)c12,
0.5,0.87,O=c1c(-c2cccc(Cl)c2)coc2cc3occ(-c4cccc(Cl)c4)c(=O)c3c(O)c12,
0.71,0.85,O=c1c(-c2ccccc2Cl)coc2cc3occ(-c4ccccc4Cl)c(=O)c3c(O)c12,
0.76,0.82,O=c1c(-c2ccc(Cl)cc2)coc2c1c(O)cc1occ(-c3ccc(Cl)cc3)c(=O)c12,
0.92,0.89,O=c1c(-c2ccccc2F)coc2cc3occ(-c4ccccc4F)c(=O)c3c(O)c12,
1.01,0.99,O=c1c(-c2cccc(O)c2)coc2c1c(O)cc1occ(-c3cccc(O)c3)c(=O)c12,
0.96,0.82,O=c1c(-c2cccc(F)c2)coc2c1c(O)cc1occ(-c3cccc(F)c3)c(=O)c12,
0.85,1.3,O=c1c(-c2ccc(F)cc2)coc2cc3occ(-c4ccc(F)cc4)c(=O)c3c(O)c12,
0.95,1.06,O=c1c(-c2c(F)cccc2Cl)coc2cc3occ(-c4c(F)cccc4Cl)c(=O)c3c(O)c12,
0.86,0.93,Cc1cccc(-c2coc3cc4occ(-c5cccc(C)c5)c(=O)c4c(O)c3c2=O)c1,
1.1,1.15,O=c1c(-c2cccc(C(F)(F)F)c2)coc2c1c(O)cc1occ(-c3cccc(C(F)(F)F)c3)c(=O)c12,
0.87,0.81,Cc1ccccc1-c1coc2cc3occ(-c4ccccc4C)c(=O)c3c(O)c2c1=O,
1,0.85,COc1cccc(-c2coc3cc4occ(-c5cccc(OC)c5)c(=O)c4c(O)c3c2=O)c1,
1.04,0.9,O=c1c(-c2ccccc2)coc2cc3occ(-c4ccccc4)c(=O)c3c(O)c12,
1.62,1.81,Cc1ccc(-c2coc3cc4occ(-c5ccc(C)cc5)c(=O)c4c(O)c3c2=O)cc1,
0.6,0.75,O=c1c(-c2cccc(F)c2)coc2cc3occ(-c4cccc(F)c4)c(=O)c3c(O)c12,
1.33,1.19,O=c1c(-c2cccc(O)c2)coc2cc3occ(-c4cccc(O)c4)c(=O)c3c(O)c12,
0.87,1.3,COc1ccc(-c2coc3cc4occ(-c5ccc(OC)cc5)c(=O)c4c(O)c3c2=O)cc1,
0.8,0.81,O=c1c(-c2ccc(Cl)c(Cl)c2)coc2c1c(O)cc1occ(-c3ccc(Cl)c(Cl)c3)c(=O)c12,
1.06,1.08,O=c1c(-c2ccc(Cl)cc2)coc2cc3occ(-c4ccc(Cl)cc4)c(=O)c3c(O)c12,
